# Screens (PubChem BioAssay)
# Shown are actives, neighbours in structure and some others; about 2.6% of the full set was active somewhere.
# XiGFP reactiv – activators of inactive X chromosome reactivation, primary screen, imaging, XiGFP fibroblasts, GFP high-content imaging, set 2; AID 743238, 2013; 0.055% of 360,000 active; XiGFP mouse fibroblasts, % GFP-positive cells imaging, 3 d; cells co-treated with 5-aza-dC sensitizer; scaled so ellipticine positive control = 100%; activation, % at 7.58 µM;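 active = mean normalized replicate activation at least 10% and every replicate at or above 10%; inconclusive = only one of the two criteria met; inactive = mean below 10% and not all replicates reach 10%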
#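 Assay system: SV40-immortalized XiGFP fibroblast cells, line 68-5-11; buffer or medium: DMEM plus 5-aza-dC sensitizer; compound: one concentration, pinned; timing: compounds 3 days, fix/stain 15 min at room temperature; benchmarks: positive control ellipticine, 6 µM final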
# MITF act – activators of MITF-driven TRPM1 promoter reporter, primary screen, cell-based, SK-MEL-5, luciferase, single point. SK-MEL-5 TRPM1-promoter luciferase, 24 h; % of positive control, neutral wells = 0. activation, % at 12.5 µM. 0.75% of 300,000 active;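 active = mean activation of at least 80% with every replicate also reaching 80%; inconclusive = mean reaches 80% but some replicate falls short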
# Wnt bcat act – Wnt/beta-catenin pathway activators, primary screen, cell-based, plate reader, single point. Wnt/beta-catenin reporter cell assay, activator. activation, % at 9.35 µM. 1.2% of 300,000 active; in the data active = activation above about 30%, passing the limit was not always enough; inconclusive = no clear call, values can overlap the other calls
# esBAF inh – Bmi1 luciferase reporter increase in mESCs, primary screen, esBAF inhibitor project, mouse ES cells, Bmi1 luciferase knock-in, single point; 24 h; 100% = twice the neutral-well signal; reporter increase, % at 12.5 µM; 2% of 350,000 active; in the data active = activation above about 40%; inconclusive = no clear call, values can overlap the other calls;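 note: a rise in the Bmi1 reporter signal indicates esBAF inhibition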
# Vif imaging – HIV Vif self-association inhibitors, primary screen, imaging, HEK293T, single point | inhibition, % at 7.49 µM | 0.35% of 340,000 active | HEK293T cells, Vif self-association by quenched fluorescence, 24 h; in the data active = inhibition above about 50%, passing the limit was not always enough; inconclusive = no clear call, values can overlap the other calls; inactive = below about 31%
# Hits are given with their value; i = inactive; ? = inconclusive; nt = not tested or not shown.
SMILES,XiGFP reactiv,MITF act,Wnt bcat act,esBAF inh,Vif imaging
Cc1ccc(S(=O)(=O)Nc2ccc3c(c2)C(=O)N([C@H](C)CO)C[C@@H](C)[C@H](CN(C)Cc2ccccc2)OCCCC[C@@H](C)O3)cc1,i,nt,nt,i,nt
Cc1ccc2oc(-c3ccc(NC(=O)CC(C)C)cc3)nc2c1,nt,101,i,50,i
NC(=O)c1ccccc1OCc1nc2ccccc2s1,i,i,42,i,i
O=C(O)c1ccc(-c2ccccc2Cl)o1,nt,i,nt,i,i
COc1ccc(-c2cc(=O)c3cc(O)ccc3o2)cc1,nt,nt,i,i,i
Cc1ccc(C(=O)/C=C/Nc2cccc(O)c2)cc1,nt,i,nt,i,i
CN(CC(=O)Nc1ccc(Cl)c(Cl)c1)CC(=O)Nc1ccc2c(c1)OCO2,120,i,i,i,i
C[C@H](CO)N1C[C@H](C)[C@@H](CN(C)C(=O)Nc2ccc3c(c2)OCO3)Oc2ccc(NC(=O)Nc3ccc(C(F)(F)F)cc3)cc2CC1=O,i,nt,nt,nt,nt
O=c1c2ccccc2nnn1CCc1ccccc1,i,nt,42.7,i,i
CCc1noc(C)c1C(=O)NNC(=O)c1ccccc1,i,i,i,i,i
O=C(NC1CCCC1)c1cc2cc(Br)ccc2o1,i,?,?,68.7,i
O=C(C1CC1)N1[C@H](CO)[C@H]2c3ccccc3N(S(=O)(=O)c3ccccc3)C[C@H]21,i,nt,nt,i,nt
CCCOc1ccc(/C=N/Nc2ccccn2)cc1OC,i,90.9,i,i,i
COc1ccc(S(=O)(=O)n2ccc(-c3cnc(-c4ccccc4)s3)n2)cc1,nt,i,40.6,i,i
CC1CCCC(C)N1C(=O)CSc1nnc(NC(=O)c2cccs2)s1 (configuration not stated),nt,nt,i,i,109
Cc1cc(C(=O)OCc2nc3ccccc3s2)c(C)o1,nt,i,nt,72,?
CC(=O)Nc1ccc(NC(=S)Nc2ccc(Br)cc2)cc1,i,i,i,nt,i
COc1cccc(S(=O)(=O)Nc2ccc3c(c2)C(=O)N(C)C[C@H](OC)[C@@H](C)CN[C@H](C)CO3)c1,i,nt,nt,i,nt
CC1CCC(NC(=O)CCNC(=O)c2ccc(Br)cc2)CC1 (configuration not stated),i,82,i,?,i
Cc1ccc(-c2nc(-c3ccncc3)no2)cc1C,i,nt,39,i,i
COc1cccc(-c2cc(C(=O)NCc3ccco3)no2)c1,nt,i,i,45,i
Cc1cccc(C)c1OCc1cc(C(=O)N2CCC(c3ccccc3)CC2)no1,i,i,i,i,i
O=C(COc1ccc(Cl)cc1Cl)OCn1nnc2ccccc2c1=O,nt,i,i,nt,i
CCCC(=O)OCC(=O)Nc1ccc(N=Nc2ccccc2)cc1,i,i,51,nt,i
CCOC(=O)c1ccc(NC(=O)C2CC3CCC2C3)cc1 (configuration not stated),i,nt,46,nt,i
SMILES,XiGFP reactiv,MITF act,Wnt bcat act,esBAF inh,Vif imaging
COc1ccc(C2Nc3ccccc3C(=O)N2c2ccc(C)cc2)cc1Cn1nc(C)c([N+](=O)[O-])c1C (configuration not stated),nt,90,i,86,i
C[C@@H]1CN([C@H](C)CO)C(=O)c2cccc(NC(=O)c3ccncc3)c2O[C@H]1CN(C)S(=O)(=O)c1ccc(Cl)cc1,i,nt,nt,i,nt
O=C(c1cnccn1)N1CC(=O)N2[C@H](CO)[C@@H](c3ccc(C#CCC4CCCC4)cc3)[C@@H]2C1,i,nt,nt,nt,nt
C[C@H]1CN([C@@H](C)CO)C(=O)c2cc(C#Cc3cccc(F)c3)cnc2O[C@@H]1CN(C)C(=O)C1CCCCC1,i,nt,nt,nt,nt
CN(C)C=Nc1nonc1-c1ccccc1,i,nt,i,nt,i
O=C1NC(NS(=O)(=O)c2ccccc2)(C(F)(F)F)C(=O)N1CCc1ccccc1 (configuration not stated),i,i,i,i,i
Brc1cccc2sc(N3CCN(c4ccccc4)CC3)nc12,i,i,i,nt,i
C[C@@H]1CN([C@H](C)CO)C(=O)c2cc(NC(=O)CCC(F)(F)F)ccc2O[C@H]1CN(C)Cc1ccc(-c2ccccc2)cc1,i,nt,nt,i,nt
Cc1ncoc1C(=O)N1CCCC(C(=O)c2ccc(Oc3ccccc3)cc2)C1 (configuration not stated),i,i,i,nt,61
Cc1noc(C)c1NC(=O)Nc1cccc2c1O[C@H](CN(C)C(=O)Nc1cccc3ccccc13)[C@@H](C)CN([C@H](C)CO)C2=O,i,nt,nt,i,nt
CCCNC(=O)C[C@@H]1CC[C@@H]2[C@@H](COc3ccc(NC(=O)c4cccs4)cc3C(=O)N2C)O1,i,nt,nt,i,nt
CN1CCN(C(=O)C[C@@H]2C[C@H]3c4cc(NC(=O)Nc5ccc(F)cc5)ccc4O[C@H]3[C@@H](CO)O2)CC1,i,nt,nt,i,nt
Cc1c(-c2nc(N)nc(Nc3ccc(F)cc3)n2)oc2ccccc12,nt,i,i,61.5,i
COc1ccc(-c2ccc(C(=O)Nc3ccc(Cl)cc3)c3occc23)c(C)c1,i,nt,i,80,i
CCCNC(=O)[C@H]1[C@H](CO)[C@H]2Cn3c(ccc(-c4cccc(OC)c4)c3=O)[C@@H]1N2CC,i,nt,nt,nt,nt
CCN(CC)c1nc(C=Cc2ccc(N(C)C)cc2)c2nccnc2n1,i,nt,i,nt,nt
COc1ccc(/C=N\Nc2ccccn2)c(OC)c1,i,nt,i,52.1,i
O=C(C1CCOCC1)N1CC(=O)N2[C@H](CO)[C@@H](c3ccc(C#CC4CCCC4)cc3)[C@@H]2C1,i,nt,nt,nt,nt
CC(C)NC(=O)N(C)C[C@@H]1Oc2cc(-c3cncnc3)ccc2S(=O)(=O)N([C@H](C)CO)C[C@H]1C,i,nt,nt,i,nt
O=C(NCC1CC1)[C@H]1[C@H](CO)[C@H]2Cn3c(ccc(-c4cccc(F)c4)c3=O)[C@H]2N1CC1CC1,i,nt,nt,i,nt
O=c1c2ccccc2nc(-c2ccco2)n1Cc1ccccc1,nt,96.3,nt,51.7,i
O=C(Nc1ccc(Nc2ccccc2)cc1)c1ccc(Cl)cc1,i,i,i,i,i
COc1ccc(CNC(=O)C(c2ccncc2)N(C(=O)Cc2cccs2)c2ccc(C)cc2)cc1 (configuration not stated),nt,i,nt,130,i
CC(=O)OCc1nc2ccccc2s1,nt,i,?,43,i
O=C(N/N=C/c1ccc(OCc2ccc(F)cc2)cc1)c1ccccc1,i,i,i,nt,i
SMILES,XiGFP reactiv,MITF act,Wnt bcat act,esBAF inh,Vif imaging
O=C(CSc1ccccn1)Nc1ccc2c(c1)C(=O)c1ccccc1C2=O,i,95,nt,nt,i
O=c1[nH]cnc2cc(-c3ccccc3)sc12,nt,nt,nt,42,i
CCC1CCc2c(sc(NC(=O)c3ccco3)c2C(N)=O)C1 (configuration not stated),nt,nt,37,60,i
CN(Cc1ccc(OCC(O)CN2CCCCC2)cc1)Cc1ccnc2ccccc12 (configuration not stated),i,i,i,i,i
O=C1C2=C(CCCC2)C(=O)N1c1cccc(OCCBr)c1,i,i,i,nt,i
O=C(Nc1ccc(Cl)cc1)Nc1ccc2c(c1)OCO2,i,i,38,60,i
C(=N\Nc1ncnc2ccccc12)/c1ccccc1,i,i,i,70,i
